Assays:
[1] = tested on: Mycobacterium tuberculosis; assay: Activity at Mycobacterium tuberculosis beta lactamase BlaC expressed in Escherichia coli by spectrophotometric method
Procedure, shortened: (§1)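 BlaC produced in E. coli, purified by Ni-NTA affinity and size-exclusion chromatography. Carbapenem hydrolysis followed spectrophotometrically in 100 mM MES buffer, pH 6.4, at 20 °C. Direct determination of kcat and Km for substrates with Km above 10 μM. For the other compounds, kcat and Km were obtained by competition against the reporter substrate nitrocefin.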

[2] = tested on: Mycobacterium tuberculosis; assay: Inhibition of Mycobacterium tuberculosis LdtMt1 expressed in Escherichia coli assessed as efficiency of acylation reaction by measuring ratio of K2 to Kapp by stopped-flow spectrofluorimetric method
Procedure, shortened: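 His-tagged LdtMt1 expressed in E. coli and purified by Ni2+-NTA affinity, then by size-exclusion chromatography in 100 mM sodium phosphate pH 6.4 with 300 mM NaCl. Inactivation kinetics measured by stopped-flow spectrofluorimetry in 100 mM sodium phosphate, pH 6.0, at 10 °C. k1, k2 and k2/Kapp were calculated from the fluorescence kinetics.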

[3] = tested on: Mycobacterium tuberculosis; assay: Activity at Mycobacterium tuberculosis beta lactamase BlaC expressed in Escherichia coli assessed as ratio of Kcat to Km by spectrophotometric method; procedure, shortened: as §1

| Structure (SMILES) | Km [1] [µM] | Ratio [2] [M⁻¹ s⁻¹] | kcat/Km [3] [M⁻¹ s⁻¹] |
| --- | --- | --- | --- |
| C[C@@H](O)[C@H]1C(=O)N2C(C(=O)O)=C(S[C@@H]3CN[C@H](C(=O)N(C)C)C3)[C@H](C)[C@H]12 | 0.92 | 1300 | 1000 |
| C[C@@H](O)[C@H]1C(=O)N2C(C(=O)O)=C(SCCc3cn(-c4ccccc4)nn3)[C@H](C)[C@H]12 | 0.31 | 26000 | 2100 |
| C[C@@H](O)[C@H]1C(=O)N2C(C(=O)O)=C(SCCc3ccccc3)[C@H](C)[C@H]12 | 1.5 | 39000 | 360 |
| C[C@@H](O)[C@H]1C(=O)N2C(C(=O)O)=C(SCCc3cn(-c4ccccc4C(=O)O)nn3)[C@H](C)[C@H]12 | 3.3 | 26000 | 300 |
| C[C@@H](O)[C@H]1C(=O)N2C(C(=O)O)=C(SCCc3cn(-c4cccc(C(=O)O)c4)nn3)[C@H](C)[C@H]12 | 19 | 36000 | 13000 |
| C[C@@H](O)[C@H]1C(=O)N2C(C(=O)O)=C(SCCN)[C@H](C)[C@H]12 | 3.5 | 3600 | 320 |
| C[C@@H](O)[C@H]1C(=O)N2C(C(=O)O)=C(S[C@@H]3CN[C@H](C(=O)Nc4cccc(C(=O)O)c4)C3)[C@H](C)[C@H]12 | 4.8 | 23000 | 330 |
| C[C@@H](O)[C@H]1C(=O)N2C(C(=O)O)=C(S[C@@H]3CN[C@H](CNS(N)(=O)=O)C3)[C@H](C)[C@H]12 | 0.46 | 1500 | 1500 |
| C[C@@H](O)[C@H]1C(=O)N2C(C(=O)O)=C(SCCc3cn(CCCCC(=O)O)nn3)[C@H](C)[C@H]12 | 56 | 9600 | 5700 |
| CC(c1ccc(C(=O)O)cc1)n1cc(CCSC2=C(C(=O)O)N3C(=O)[C@H]([C@@H](C)O)[C@H]3[C@H]2C)nn1 (some centres not stated) | 47 | 29000 | 3200 |
| C[C@@H](O)[C@H]1C(=O)N2C(C(=O)O)=C(SCCc3cn(CCc4c[nH]c5ccccc45)nn3)[C@H](C)[C@H]12 | 0.17 | 28000 | 2000 |
| CCSC1=C(C(=O)O)N2C(=O)[C@H]([C@@H](C)O)[C@H]2[C@H]1C | 11 | 10800 | 3700 |
| CCSC1=C(C(=O)O)N2C(=O)[C@H]([C@@H](C)OC(=O)c3c(F)c(F)c(F)c(F)c3F)[C@H]2[C@H]1C | 1.4 | 25000 | 840 |
| CCSC1=C(C(=O)O)N2C(=O)[C@H]([C@@H](C)OC(=O)c3ccccc3)[C@H]2[C@H]1C | 1.2 | 3800 | 1500 |

Reference: ChEMBL document CHEMBL3797045, “Routes of Synthesis of Carbapenems for Optimizing Both the Inactivation of L,D-Transpeptidase LdtMt1 of Mycobacterium tuberculosis and the Stability toward Hydrolysis by β-Lactamase BlaC” (J Med Chem, 2016)
